Source: ChEMBL document CHEMBL1142654, “Partition-variant desferrithiocin analogues: organ targeting and increased iron clearance” (J Med Chem, 2005)

Key:
[1] = test system: Monkey; assay: Percentage of iron clearing efficiency was measured in monkey after administration at 150 umol/kg (n=4); type: functional
Summary of the method: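 Cebus apella monkeys iron-overloaded with iv iron dextran to about 500 mg Fe/kg, at least 60 days before use. Single po dose of 150 µmol/kg as solution or suspension in 40% Cremophor RH-40/water. Stool and urine collected every 24 h, from 4 days before dosing to 5 days after. Iron measured by flame atomic absorption. ICE = (2-day post-dose iron minus mean 4-day baseline) / theoretical excretion × 100. Mean ± SEM.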

[2] = Lipophilicity (Log Papp) was measured at pH 7.4; Activity expressed as the log of the fraction in the octanol layer; type: physicochemical; details: octanol/aqueous phase
Summary of the method: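 Shake-flask octanol/water distribution at pH 7.4 in 50 mM TRIS buffer, uncorrected for partial ionization. Quadruplicate samples shaken with 1-octanol overnight, layers left to settle 1-2 h before separation. Room temperature (22-24 °C), UV spectrometric read-out, value given as log of fraction in octanol layer.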

Row | SMILES | log fraction in octanol layer [2] | Activity [1]
1 | COc1cccc(C2=N[C@@H](C(=O)O)CS2)c1O | -1.52 | 15.5%
2 | O=C(O)[C@H]1CSC(c2cccc(O)c2O)=N1 | -1.67 | 5.8%
3 | O=C(O)[C@H]1CSC(c2ccc(O)cc2O)=N1 | -1.33 | 4.2%
4 | COc1ccc(C2=N[C@@H](C(=O)O)CS2)c(O)c1 | -0.89 | 16.2%

More lines, main results first:

Row | log fraction in octanol layer [2] | SMILES | Activity [1]
5 | -1.17 | C[C@]1(C(=O)O)CSC(c2cccc(O)c2O)=N1 | 23.1%
6 | -0.7 | COc1ccc(C2=N[C@@](C)(C(=O)O)CS2)c(O)c1 | 24.4%
7 | -1.12 | COc1cccc(C2=N[C@@](C)(C(=O)O)CS2)c1O | 22.5%
8 | -1.05 | C[C@]1(C(=O)O)CSC(c2ccc(O)cc2O)=N1 [DEFERITRIN] | 13.4%
